Data as given in ChEMBL document CHEMBL3875213, “Quinolines: Microwave-assisted synthesis and their antifungal, anticancer and radical scavenger properties” (Bioorg Med Chem, 2017).
Values after ≈ are worked out from the molar mass of the structure shown. Active and inactive are the calls of the source. The rule behind the calls is not given here.

Assays:
Type in all cases: functional
Candida albicans [1] = assay: Growth inhibition of Candida albicans ATCC 10231 at 125 ug/ml incubated for 48 hrs under dark condition by broth microdilution assay relative to amphotericin B; settings: ATCC 10231, 48 h, read-out: GI
Outline: (§1)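 Yeast broth microdilution (CLSI M27-A3), RPMI-1640, inoculum 1-5 x 10^3 CFU/mL, DMSO ≤1%, 48 h at 30 °C in a moist, dark chamber. […]. Triplicate; amphotericin B as positive control.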

Candida albicans [2] = assay: Growth inhibition of Candida albicans ATCC 10231 at 7.81 ug/ml incubated for 48 hrs under dark condition by broth microdilution assay relative to amphotericin B; settings: ATCC 10231, 48 h, read-out: GI; outline: as §1
Candida albicans [3] = assay: Growth inhibition of Candida albicans ATCC 10231 at 3.9 ug/ml incubated for 48 hrs under dark condition by broth microdilution assay relative to amphotericin B; settings: ATCC 10231, 48 h, read-out: GI; outline: as §1
Candida albicans [4] = assay: Growth inhibition of Candida albicans ATCC 10231 at 62.5 ug/ml incubated for 48 hrs under dark condition by broth microdilution assay relative to amphotericin B; settings: ATCC 10231, 48 h, read-out: GI; outline: as §1
[5] = Antioxidant activity assessed as fluorescent light-induced superoxide anion scavenging activity at 160 uM incubated for 10 mins by nitroblue tetrazolium dye based assay
Outline: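 Superoxide generated photochemically in 50 mM phosphate buffer pH 7.8 with 13 mM L-methionine, 75 µM nitroblue tetrazolium, 100 µM EDTA and 2 µM riboflavin. Compound at 160 µM. 10 min at 25 °C under fluorescent light; dark controls. Read at 575 nm. Resveratrol as positive control; three independent experiments in triplicate.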

Candida albicans [6] = assay: Growth inhibition of Candida albicans ATCC 10231 at 31.25 ug/ml incubated for 48 hrs under dark condition by broth microdilution assay relative to amphotericin B; settings: ATCC 10231, 48 h, read-out: GI; outline: as §1
Candida albicans [7] = assay: Growth inhibition of Candida albicans ATCC 10231 at 250 ug/ml incubated for 48 hrs under dark condition by broth microdilution assay relative to amphotericin B; settings: ATCC 10231, 48 h, read-out: GI; outline: as §1
Candida albicans [8] = assay: Antifungal activity against Candida albicans ATCC 10231 incubated for 48 hrs under dark condition by broth microdilution assay; settings: ATCC 10231, 48 h
Outline: (§2)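 Broth microdilution per CLSI M27-A3 in RPMI-1640. Inocula adjusted to 1-5 x 10^3 CFU/mL. Stocks in DMSO (≤1%), final 3.9-250.0 µg/mL. Incubated 48 h at 30 °C in a moist, dark chamber, read at OD 405. % inhibition computed from growth and sterility control wells, run in triplicate. MIC80/MIC50 taken from four-parameter logistic concentration-response curves; amphotericin B as positive control.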

Candida albicans [9] = assay: Growth inhibition of Candida albicans ATCC 10231 at 15.62 ug/ml incubated for 48 hrs under dark condition by broth microdilution assay relative to amphotericin B; settings: ATCC 10231, 48 h, read-out: GI; outline: as §1
[10] = Antifungal activity against Cryptococcus neoformans ATCC 32264 incubated for 48 hrs under dark condition by broth microdilution assay; outline: as §2
[11] = Antioxidant activity assessed as DPPH radical scavenging activity at 160 uM incubated for 30 mins under dark condition
Outline: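 Compound at 160 µM incubated with 100 µM DPPH in ethanolic medium, stirred in the dark for 30 min, read at 517 nm. Resveratrol as positive control. Three independent experiments, each in triplicate.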

[12] = Antioxidant activity assessed as fluorescent light-induced superoxide anion scavenging activity incubated for 10 mins by nitroblue tetrazolium dye based assay
Outline: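 Riboflavin/light superoxide system: 50 mM phosphate pH 7.8, 13 mM L-methionine, 75 µM NBT, 100 µM EDTA, 2 µM riboflavin, compound 0-200 µg/mL. Fluorescent light for 10 min at 25 °C, dark controls, scavenging measured at 575 nm. Resveratrol as reference.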

[13] = Antioxidant activity assessed as DPPH radical scavenging activity incubated for 30 mins under dark condition
Outline: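 DPPH (100 µM) in ethanolic medium, stirred 30 min in the dark, absorbance at 517 nm. Compound varied from 0 to 160 µg/mL to find the concentration scavenging 50% of radicals. Three independent experiments, each in triplicate.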

Row | SMILES | inhibition of growth at 125 µg/mL (Candida albicans [1]) [%] | inhibition of growth at 7.81 µg/mL (Candida albicans [2]) [%] | inhibition of growth at 3.9 µg/mL (Candida albicans [3]) [%] | inhibition of growth at 62.5 µg/mL (Candida albicans [4]) [%] | Activity [5] | inhibition of growth at 31.25 µg/mL (Candida albicans [6]) [%] | inhibition of growth at 250 µg/mL (Candida albicans [7]) [%] | MIC50 (Candida albicans [8]) [µg/mL] | MIC80 (Candida albicans [8]) [µg/mL] | inhibition of growth at 15.62 µg/mL (Candida albicans [9]) [%] | MIC50 [10] [µg/mL] | MIC80 [10] [µg/mL] | Activity [11] [%] | SC50 [12] [µM] | SC50 [13] [µM]
1 | O=C(O)c1ccc2nc(-c3ccccc3)cc(-c3ccccc3)c2c1 | 34.6 | 5.63 | 0 | 22.6 | Active | 11.9 | 57.5 | 250 (≈ 768 µM) | > 250 | 7.19 | 250 (≈ 768 µM) | > 250 |  |  | 
2 | Oc1ccc2c(-c3ccccc3)cc(-c3ccccc3)nc2c1 | 29.9 | 0 | 0 | 21.2 |  | 12.8 | 53.9 | > 250 | > 250 | 80.4 | 15.6 (≈ 52.5 µM) | > 250 | 70 to 85 |  | 
3 | CC(C)(C)c1ccc2nc(-c3ccccc3)cc(-c3ccccc3)c2c1 | 1.84 | 0 | 0 | 0 | 50% | 0 | 7.81 | > 250 | > 250 | 0 | 3.9 (≈ 11.6 µM) | 15.6 (≈ 46.2 µM) |  | > 250 | > 250
4 | Clc1ccc2nc(-c3ccccc3)cc(-c3ccccc3)c2c1 | 53.9 | 8.07 | 0 | 33.1 | < 10% | 20 | 89.8 | > 250 | > 250 | 14 | 15.6 (≈ 49.4 µM) | > 250 |  |  | 
5 | O=[N+]([O-])c1ccc2nc(-c3ccccc3)cc(-c3ccccc3)c2c1 | 15.4 | 0 | 0 | 5.93 | Active | 1.57 | 36.1 | > 250 | > 250 | 0 | 125 (≈ 383 µM) | 250 (≈ 766 µM) | 45 to 55 | > 250 | 104
6 | O=[N+]([O-])c1ccc(-c2cc(-c3ccccc3)c3cc(Br)ccc3n2)cc1 | 5.11 | 1.55 | 0 | 4.28 | Active | 4.01 | 18.2 | > 250 | > 250 | 2.64 | > 250 | > 250 | 40 |  | 
7 | FC(F)(F)c1cc2nc(-c3ccccc3)cc(-c3ccccc3)c2cc1Cl | 25.7 | 3.5 | 0 | 15.7 |  | 9.41 | 54.1 | 250 (≈ 651 µM) | > 250 | 5.36 | 250 (≈ 651 µM) | > 250 |  |  | 
8 | Fc1ccc2nc(-c3ccccc3)cc(-c3ccccc3)c2c1 | 34.2 | 2.01 | 0 | 18.4 | < 10% | 11.8 | 67.5 | 250 (≈ 835 µM) | > 250 | 4.27 | > 250 | > 250 |  |  | 
